# Results as given in ChEMBL document CHEMBL4138115, “An evaluation of Minor Groove Binders as anti-fungal and anti-mycobacterial therapeutics” (Eur J Med Chem, 2017).
# The source made the active and inactive calls. The calls are words filed in the database; no cut-off is given here.
# Experiments:
# Salmon testes DNA = assay: Binding affinity to wild type salmon sperm DNA assessed as change in melting temperature at 10 uM; type: nucleic-acid assay; conditions: Salmonidae
# Trypanosoma congolense = assay: Antiparasitic activity against Trypanosoma congolense IL3000 after 69 hrs by Alamar blue assay; type: functional, organism-based; conditions: IL3000, 69 h
# Summary of the method: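 Bloodstream-form IL3000 counted electronically and seeded at 1.25 × 10⁵ trypanosomes/ml into threefold serial compound dilutions. Kept 69 h at 34 °C, 5% CO₂, then resazurin (12.5 mg per 100 mL PBS) added for 3 h. Fluorescence ex 536/em 588 nm gives EC50. Three separate assay runs.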
# Staphylococcus aureus = assay: Antibacterial activity against methicillin-resistant Staphylococcus aureus ATCC 43300 after 18 hrs by two-fold serial dilution assay; type: functional; conditions: ATCC 43300, 18 h
# Summary of the method: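 MRSA ATCC 43300 grown overnight in cation-adjusted Mueller Hinton broth at 37 °C, diluted 40-fold, grown 1.5–3 h to mid-log. Inoculated at 5 × 10⁵ CFU/mL into two-fold compound dilutions (final 32–0.25 range). Incubated 18 h at 37 °C without shaking; OD600 read. Inhibition normalised to media-only and untreated-bacteria controls. MIC taken as lowest concentration giving ≥80% inhibition; duplicates (n = 2).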
# Candida albicans = assay: Antifungal activity against Candida albicans ATCC 90028 after 24 hrs by resazurin dye-based two-fold serial dilution assay; type: functional; conditions: ATCC 90028, 24 h
# Cryptococcus neoformans = assay: Antifungal activity against Cryptococcus neoformans ATCC 208821 after 24 hrs by resazurin dye-based two-fold serial dilution assay; type: functional
# [1] = test system: Trypanosoma brucei brucei; assay: Antiparasitic activity against Trypanosoma brucei brucei Lister 427 after 48 hrs by Alamar blue assay; type: functional, organism-based; conditions: Lister 427, 48 h
# Summary of the method: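 Bloodstream-form Lister 427 in HMI-9 with 10% heat-inactivated FBS, counted by haemocytometer and seeded at 2 × 10⁴ cells/mL over serial compound dilutions. After 48 h at 37 °C, 5% CO₂, resazurin (0.49 mM solution in PBS) added for a further 24 h. Fluorescence ex 544/em 590 nm; EC50 from curve fit. Duplicates, at least three independent occasions.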
# [2] = Selectivity index, ratio of CC50 for cytotoxicity against HEK293 cells to MIC50 for antimycobacterial activity against GFP labelled Mycobacterium tuberculosis H37Rv; type: toxicity, cell-based; conditions: human, read-out: Selectivity Index
# [3] = Lipophilicity of the compound assessed as retention time by HPLC method; type: physicochemical
# Summary of the method: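 Reverse-phase C18 HPLC with water and acetonitrile, each containing 0.1% TFA. Gradient runs from 100% water to 100% acetonitrile over 1 h; lipophilicity reported as retention time in minutes.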
# [4] = test system: Mycobacterium tuberculosis; assay: Antimycobacterial activity against GFP labelled Mycobacterium tuberculosis H37Rv up to 14 days by fluorescence assay; type: functional
# Summary of the method: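 GFP-labelled Mtb H37Rv at 1 × 10^5 CFU/well in 7H9 broth with 10% OADC and 25 kanamycin. Two-fold compound dilutions were tested. Incubated at 37 °C without shaking.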
# [5] = Cytotoxicity against HEK293 cells reduction in cell viability after 20 hrs by resazurin dye based fluorescence assay; conditions: human
# Summary of the method: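 HEK-293 cells at 4000 per well in DMEM with 10% FBS, exposed to two-fold dilutions from 32 to 0.25 (final) for 20 h at 37 °C, 5% CO₂. Resazurin added (100 final) for 3 h more; fluorescence ex 560/em 590 nm. CC50 is the concentration giving 50% cytotoxicity. Duplicates.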
SMILES,ΔTm (Salmon testes DNA) [°C],EC50 (Trypanosoma congolense) [µM],MIC80 (Staphylococcus aureus) [µg/mL],MIC80 (Candida albicans) [µg/mL],MIC70 (Cryptococcus neoformans) [µg/mL],EC50 [1] [µM],selectivity ratio [2],Retention_time [3] [min],MIC99 ([4]; 336 h) [µg/mL],CC50 at 20 h [5] [µg/mL],MIC99 [4]
CC(C)CCc1sc(NC(=O)c2cc(NC(=O)c3cc(NC(=N)c4ccc(F)cc4)cn3C)cn2C)nc1C(=O)NCCCN(C)C,9,10,8,> 32,4,18,25,26.2,3.1,18,–
CC(C)CCc1sc(NC(=O)c2cc(NC(=O)c3cc(NC(=N)c4ccccc4)cn3C)cn2C)nc1C(=O)NCCCN(C)C,7,5.8,> 32,> 32,4,23,–,26.2,25,> 32,–
CN(C)CCCNC(=O)c1cc(NC(=O)c2cc(NC(=O)c3cc(NC(=N)N)cn3C)cn2C)cn1C,5,6.2,> 32,> 32,>32,> 100,–,14.2,–,–,inactive
CC(C)CCc1sc(NC(=O)c2cc(NC(=O)c3cc(NC(=N)c4ccc(Cl)cc4)cn3C)cn2C)nc1C(=O)NCCCN(C)C,4,4.3,8,> 32,4,13,–,26.8,13,10,–
CC(C)CCc1sc(NC(=O)c2cc(NC(=O)c3cc(NC(=N)c4cccc(F)c4)cn3C)cn2C)nc1C(=O)NCCCN(C)C,4,5.5,8,> 32,8,18,25,26.2,3.1,18,–
CC(C)CCn1cc(NC(=O)c2cc(NC(=O)c3cc(NC(=N)c4ccccc4)cn3C)cn2C)cc1C(=O)NCCCN(C)C,8,1.2,> 32,> 32,>32,33,–,22.6,–,–,inactive
CN(C)CCCNC(=O)c1cc(NC(=O)c2cc(NC(=O)c3cc(NC(=N)c4cnc5ccccc5c4)cn3C)cn2C)cn1C,> 17,0.6,> 32,> 32,8,5.7,–,19.7,25,> 32,–
CC(=O)Nc1cc(C(=O)Nc2cc(C(=O)Nc3cc(C(=O)NCCCN(C)C)n(C)c3)n(C)c2)n(C)c1,5,7,> 32,> 32,>32,> 100,–,18.3,–,–,inactive
CC(C)CCc1sc(NC(=O)c2cc(NC(=O)c3cc(NC(=N)N)cn3C)cn2C)nc1C(=O)NCCCN(C)C,4,6.1,16,> 32,4,15,–,23.4,–,20,inactive
CC(C)CCc1sc(NC(=O)c2cc(NC(=O)c3cc(NC(=N)c4cnc5ccccc5c4)cn3C)cn2C)nc1C(=O)NCCCN(C)C,2,1.9,1,> 32,0.25,3.3,–,27.3,–,1.2,inactive
